Measurements reported in article PMC4834983 (Journal of medicinal chemistry, 2015).

What was measured:
[1] = system: MDA-MB-231 cells; assay: CyQuant cell proliferation assay; format: cell-based, human; settings: for effect on MDA-MB-231 cell growth: 5 μM
In short: (§1)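 CyQuant DNA-dye proliferation assay on cultured cells after 72 h exposure to test compound. Viability expressed relative to DMSO-treated control cells.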

[2] = system: U373MG cells; assay: CyQuant cell proliferation assay; format: cell-based; settings: Homo sapiens, U373 MG, 72 h, read-out: IC50 cell proliferation U373MG
In short: as §1

[3] = target: Stat3:Stat3 (Mus musculus, UniProt P42227); assay: Cell-free EMSA, nuclear extracts pre-incubated with compound, hSIE probe; format: biochemical; settings: for Stat3:Stat3/DNA-binding activity (complexation), cell-free EMSA: 5 μM, 30 min pre-incubation, NIH3T3/v-Src nuclear extracts
[4] = target: T1, Stat1:Stat1 (Mus musculus, UniProt P42225); assay: Cell-free EMSA, EGF-stimulated NIH3T3/hEGFR nuclear extracts; format: biochemical; settings: 5 μM, 30 min pre-incubation
T1 sequence (P42225 2-749 limits assumed): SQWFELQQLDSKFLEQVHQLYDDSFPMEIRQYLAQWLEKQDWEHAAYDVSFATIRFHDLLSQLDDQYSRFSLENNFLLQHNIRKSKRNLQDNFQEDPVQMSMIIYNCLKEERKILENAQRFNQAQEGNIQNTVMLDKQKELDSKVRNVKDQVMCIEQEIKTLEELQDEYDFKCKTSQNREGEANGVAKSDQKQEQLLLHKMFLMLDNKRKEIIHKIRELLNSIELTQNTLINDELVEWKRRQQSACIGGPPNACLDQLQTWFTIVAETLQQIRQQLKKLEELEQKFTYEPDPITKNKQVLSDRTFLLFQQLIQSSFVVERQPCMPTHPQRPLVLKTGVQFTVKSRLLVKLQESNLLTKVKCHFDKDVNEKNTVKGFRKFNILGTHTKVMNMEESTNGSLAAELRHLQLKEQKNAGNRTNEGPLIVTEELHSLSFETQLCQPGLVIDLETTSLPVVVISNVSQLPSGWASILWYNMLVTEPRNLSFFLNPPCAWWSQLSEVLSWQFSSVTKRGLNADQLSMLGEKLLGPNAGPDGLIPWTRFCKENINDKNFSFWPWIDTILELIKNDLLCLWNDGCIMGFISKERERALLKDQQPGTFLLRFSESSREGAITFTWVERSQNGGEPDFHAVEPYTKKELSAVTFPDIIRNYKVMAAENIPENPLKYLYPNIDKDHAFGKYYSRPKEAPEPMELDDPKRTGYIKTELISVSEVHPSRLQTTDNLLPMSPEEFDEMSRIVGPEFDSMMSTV
In short: (§2)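 Nuclear extracts from EGF-stimulated NIH3T3/hEGFR fibroblasts, containing active Stat1, Stat3 and Stat5, preincubated with 5 μM test compound for 30 min at room temperature. Then incubated 30 min with 32P-labelled probe before EMSA: hSIE (Stat1/Stat3 binding) or MGFe (bovine β-casein element; Stat1/Stat5 binding). STAT:DNA bands quantified as percent of control.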

[5] = system: SF295 cells; assay: CyQuant cell proliferation assay; format: cell-based; settings: Homo sapiens, SF-295, 72 h, read-out: IC50 cell proliferation SF295
In short: as §1

[6] = system: Stat3; assay: Stat3 DNA-binding activity/EMSA of nuclear extracts from treated glioma cells; format: cell-based, human; settings: for effect on Stat3 DNA-binding activity in treated tumor cells: 5 μM, glioma cells, EMSA; for IC50: Homo sapiens, U-251, read-out: IC50 Stat3 DNA-binding activity in treated cells
[7] = system: Stat5:Stat5; assay: Cell-free EMSA, EGF-stimulated NIH3T3/hEGFR nuclear extracts, MGFe probe; format: biochemical, mouse; settings: 5 μM, 30 min pre-incubation
In short: as §2

[8] = system: MCF-7 cells; assay: CyQuant cell proliferation assay; format: cell-based; settings: Homo sapiens, MCF7, 72 h, read-out: IC50 cell proliferation MCF-7
In short: as §1

[9] = system: pYStat3; assay: Immunoblotting of pStat3 in treated U251MG cells; format: cell-based, human; settings: for effect on pStat3 in treated tumor cells: 5 μM, glioma cells, immunoblotting
In short: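 Whole-cell lysates from U251MG cells given test compound at 5 μM for 0–24 h, or at 0–5 μM for 2 h. Immunoblotted for pY705Stat3 and total Stat3, with GAPDH as loading reference.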

[10] = system: U251MG cells; assay: CyQuant cell proliferation assay; format: cell-based, human; settings: for activity against U251MG cell growth: 5 μM; for IC50: Homo sapiens, U-251, 72 h, read-out: IC50 cell proliferation U251MG
In short: as §1

Sequence of Stat3:Stat3 (P42227 2-770 limits assumed): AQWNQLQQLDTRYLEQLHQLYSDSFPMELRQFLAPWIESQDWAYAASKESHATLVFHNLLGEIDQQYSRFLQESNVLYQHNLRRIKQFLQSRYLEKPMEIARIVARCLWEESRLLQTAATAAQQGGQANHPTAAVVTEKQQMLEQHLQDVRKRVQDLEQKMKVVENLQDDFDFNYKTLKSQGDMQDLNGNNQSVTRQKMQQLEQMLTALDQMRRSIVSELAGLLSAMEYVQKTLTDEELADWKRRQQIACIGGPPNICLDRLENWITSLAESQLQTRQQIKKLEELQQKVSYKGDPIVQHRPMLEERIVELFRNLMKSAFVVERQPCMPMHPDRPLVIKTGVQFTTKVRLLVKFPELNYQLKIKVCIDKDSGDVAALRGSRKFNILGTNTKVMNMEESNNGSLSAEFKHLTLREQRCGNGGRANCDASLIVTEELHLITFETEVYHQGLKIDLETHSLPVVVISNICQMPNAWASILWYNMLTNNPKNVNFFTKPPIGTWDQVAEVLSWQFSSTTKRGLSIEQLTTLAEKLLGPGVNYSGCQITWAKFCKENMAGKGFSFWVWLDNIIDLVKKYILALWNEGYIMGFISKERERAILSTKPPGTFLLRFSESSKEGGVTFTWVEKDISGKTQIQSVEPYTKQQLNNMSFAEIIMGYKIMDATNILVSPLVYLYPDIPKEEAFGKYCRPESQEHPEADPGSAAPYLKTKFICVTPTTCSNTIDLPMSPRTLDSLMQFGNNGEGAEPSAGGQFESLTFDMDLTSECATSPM

Row | Compound | Stat3:Stat3/DNA-binding activity (complexation), cell-free EMSA [3] | effect on Stat3 DNA-binding activity in treated tumor cells [6] | effect on pStat3 in treated tumor cells [9] | activity against U251MG cell growth [10] | further results
1 | C=C(C)C(=O)O[C@H]1C[C@@H](C)[C@]2(O)CC[C@](C)(/C=C3/OC(=O)C(COC(C)=O)=C31)O2 [Compound 7] | diminished | strongly inhibited | strongly inhibited | – | IC50 ([1]; Homo sapiens, MDA-MB-231, 72 h, read-out: IC50 cell proliferation MDA-MB-231): 5200 to 9100 nM; IC50 [2]: 6600 to 8200 nM; effect on Stat1:Stat1 activity, cell-free EMSA [4]: weak effects; IC50 [5]: 7400 to 18300 nM; effect on Stat5:Stat5 activity, cell-free EMSA [7]: weak effects; IC50 [8]: 4800 to 9600 nM
2 | C/C=C(\C)C(=O)O[C@H]1C[C@@H](C)[C@]2(O)CC[C@](C)(/C=C3/OC(=O)C(CO)=C31)O2 [Compound 8] | only weakly inhibited | – | little impact | – | –
3 | C[C@@H]1C[C@H](O)C2=C(CO)C(=O)O/C2=C/[C@@]2(C)CC[C@]1(O)O2 [Compound 14] | only weakly inhibited | – | little impact | – | –
4 | C=C(C)C(=O)O[C@H]1C[C@@H](C)[C@]2(O)CC[C@](C)(/C=C3/OC(=O)C(CO)=C31)O2 [Compound 18] | only weakly inhibited | – | little impact | – | –
5 | C/C=C(/C)C(=O)O[C@H]1C[C@@H](C)[C@]2(O)CC[C@](C)(/C=C3/OC(=O)C(CO)=C31)O2 [Compound 19] | only weakly inhibited | – | little impact | – | –
6 | C/C(=C\CO)C(=O)O[C@H]1C[C@@H](C)[C@]2(O)CC[C@](C)(/C=C3/OC(=O)C(CO)=C31)O2 [Compound 21] | only weakly inhibited | – | little impact | – | –
7 | C=C(C)C(=O)O[C@H]1C[C@@H](C)[C@]2(OC)CC[C@](C)(/C=C3/OC(=O)C(CO)=C31)O2 [Compound 28] | only weakly inhibited | – | little impact | – | –
8 | CCC(C)C(=O)OCC1=C2/C(=C\[C@@]3(C)CC[C@](O)(O3)[C@H](C)C[C@@H]2O)OC1=O (stereo partly drawn) [Compound 29] | moderate inhibitory effects | – | little effect | weakly-active or inactive | –
9 | C[C@@H]1C[C@H](O)C2=C(COC(=O)/C=C/c3ccccc3)C(=O)O/C2=C/[C@@]2(C)CC[C@]1(O)O2 [Compound 30] | diminished | suppressed | suppressed | retained or improved the inhibitory potency | IC50 [10]: 1000 to 1200 nM; IC50 [6]: 500 to 2500 nM
10 | CC(C)=CCC/C(C)=C/C(=O)OCC1=C2/C(=C\[C@@]3(C)CC[C@](O)(O3)[C@H](C)C[C@@H]2O)OC1=O [Compound 31] | diminished | suppressed | suppressed | retained or improved the inhibitory potency | effect on Stat1:Stat1 activity, cell-free EMSA [4]: moderate effect; IC50 [10]: 1000 to 1200 nM; IC50 [6]: 500 to 2500 nM
11 | CC(C)=CC(=O)OCC1=C2/C(=C\[C@@]3(C)CC[C@](O)(O3)[C@H](C)C[C@@H]2O)OC1=O [Compound 32] | diminished | – | moderate effect | weakly-active or inactive | –
12 | CC(C)=CCCC(C)CC(=O)OCC1=C2/C(=C\[C@@]3(C)CC[C@](O)(O3)[C@H](C)C[C@@H]2O)OC1=O (stereo partly drawn) [Compound 33] | diminished | suppressed | suppressed | retained or improved the inhibitory potency | IC50 [10]: 1000 to 1200 nM; IC50 [6]: 500 to 2500 nM
13 | C[C@@H]1C[C@H](O)C2=C(COC(=O)/C=C/c3ccc(F)cc3)C(=O)O/C2=C/[C@@]2(C)CC[C@]1(O)O2 [Compound 34] | diminished | – | – | retained or improved the inhibitory potency | effect on MDA-MB-231 cell growth [1]: strongly inhibited
14 | C[C@@H]1C[C@H](O)C2=C(COC(=O)/C=C/c3ccc(C(F)(F)F)cc3)C(=O)O/C2=C/[C@@]2(C)CC[C@]1(O)O2 [Compound 35] | diminished | – | – | retained or improved the inhibitory potency | –
15 | C[C@@H]1C[C@H](O)C2=C(COC(=O)CCc3ccccc3)C(=O)O/C2=C/[C@@]2(C)CC[C@]1(O)O2 [Compound 36] | diminished | suppressed | suppressed | retained or improved the inhibitory potency | IC50 [10]: 1000 to 1200 nM; IC50 [6]: 500 to 2500 nM
16 | CCCC(CCC)C(=O)OCC1=C2/C(=C\[C@@]3(C)CC[C@](O)(O3)[C@H](C)C[C@@H]2O)OC1=O [Compound 37] | diminished | – | – | retained or improved the inhibitory potency | effect on MDA-MB-231 cell growth [1]: strongly inhibited
17 | C/C=C(\C)C(=O)OCC1=C2/C(=C\[C@@]3(C)CC[C@](OC)(O3)[C@H](C)C[C@@H]2OC(=O)/C(C)=C/C)OC1=O [Compound 39] | diminished | suppressed | suppressed | retained or improved the inhibitory potency | effect on MDA-MB-231 cell growth [1]: strongly inhibited; IC50 [6]: 500 to 2500 nM
18 | C/C=C(\C)C(=O)O[C@H]1C[C@@H](C)[C@]2(OC)CC[C@](C)(/C=C3/OC(=O)C(COC(=O)/C=C/c4ccccc4)=C31)O2 [Compound 40] | moderate inhibitory effects | – | – | retained or improved the inhibitory potency | effect on MDA-MB-231 cell growth [1]: strongly inhibited
19 | CCN1C(=O)C=CC1=O [NEM, N-ethylmaleimide, reference compound] | – | – | – | – | Stat3:Stat3/DNA complexation, dose-dependent ([3]; Fig. S3B): inhibits
20 | C=C1C(=O)O[C@H]2[C@H]1CC/C(C)=C/CC[C@@]1(C)O[C@@H]21 [parthenolide, reference compound] | – | – | – | – | cell growth activity, control compounds ([10]; panel of cell lines, Fig. S5E(i)): poorly-active or non-specific in activity; Stat3 activity in tumor cells, control compounds ([9]; Fig. S5E(ii)): did not inhibit
